According to ChEMBL document CHEMBL1145630, “Antidiabetic activity of N-(6-substituted-1,3-benzothiazol-2-yl)benzenesulfonamides” (2008):

Legend:
[1] = biological target: 11-beta-hydroxysteroid dehydrogenase 1 (Homo sapiens) (UniProt P28845); assay: Inhibition of human 11beta-HSD1 expressed in HEK293 cells at 10 uM by scintillation proximity assay; format: cell-based
Procedure, shortened: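 Cell-based scintillation proximity assay in HEK293 cells stably transfected with full-length human hsd11b1, grown in DMEM. Compounds were added at 1% final DMSO with 20 nM tritiated cortisone (final), 2 h at 37 °C. Medium was mixed with anti-mouse YSi SPA beads and anti-cortisol antibody in Tris-HCl pH 7.0 buffer, 2 h at room temperature. Inhibition was calculated against an uninhibited control.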

[2] = test system: Rattus norvegicus; assay: Antidiabetic effect in streptozo-nicotinamide rat model of diabetes assessed as change in blood glucose level at 100 mg/kg, po after 1 hr relative to control; format: functional
Procedure, shortened: (§1)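 Type 2 diabetes was induced in overnight-fasted rats with i.p. streptozotocin 65 mg/kg, given 15 min after i.p. nicotinamide 110 mg/kg. Rats with glucose above 250 mg/dL at 72 h were used, n = 5 per group. Compounds were suspended in 1% Tween 80 and given orally. Controls received vehicle; glibenclamide 5 mg/kg was the reference. Caudal-vein glucose was read by glucose-oxidase glucometer at 0, 1, 3, 5 and 7 h.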

[3] = test system: Rattus norvegicus; assay: Antidiabetic effect in streptozo-nicotinamide rat model of diabetes assessed as change in blood glucose level at 100 mg/kg, po after 3 hrs relative to control; format: functional; procedure, shortened: as §1
[4] = test system: Rattus norvegicus; assay: Antidiabetic effect in streptozo-nicotinamide rat model of diabetes assessed as change in blood glucose level at 100 mg/kg, po after 5 hrs relative to control; format: functional; procedure, shortened: as §1
[5] = test system: Rattus norvegicus; assay: Antidiabetic effect in streptozo-nicotinamide rat model of diabetes assessed as change in blood glucose level at 100 mg/kg, po after 7 hrs relative to control; format: functional; procedure, shortened: as §1

Sequence of 11-beta-hydroxysteroid dehydrogenase 1 (Homo sapiens) (P28845 whole entry, looked up): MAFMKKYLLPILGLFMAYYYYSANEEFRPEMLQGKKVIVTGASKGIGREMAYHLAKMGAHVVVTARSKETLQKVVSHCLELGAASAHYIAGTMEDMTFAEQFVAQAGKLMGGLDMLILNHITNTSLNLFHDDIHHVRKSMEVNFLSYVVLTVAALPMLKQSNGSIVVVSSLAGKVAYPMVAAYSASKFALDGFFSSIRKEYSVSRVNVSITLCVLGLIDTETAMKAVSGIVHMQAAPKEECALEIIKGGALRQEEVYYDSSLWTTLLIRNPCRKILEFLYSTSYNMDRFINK

Compound | inhibition [1] [%] | Activity [2] [%] | Activity [3] [%] | Activity [4] [%] | Activity [5] [%]
CC(=O)Nc1ccc(S(=O)(=O)Nc2nc3ccc([N+](=O)[O-])cc3s2)cc1 | 7.69 | 37.2 | 11.8 | 4 | 30
COc1ccc(Cl)cc1C(=O)NCCc1ccc(S(=O)(=O)NC(=O)NC2CCCCC2)cc1 [GLYBURIDE] |  | 78 | 32.6 | 51.5 | 55.4
COc1ccc2nc(NS(=O)(=O)c3ccc([N+](=O)[O-])cc3)sc2c1 | 53.3 | 69.7 | 42.5 | 18.1 | 27.8
CCOc1ccc2nc(NS(=O)(=O)c3ccc([N+](=O)[O-])cc3)sc2c1 | 15.5 |  |  |  | 
COc1ccc(S(=O)(=O)Nc2nc3ccc([N+](=O)[O-])cc3s2)cc1 | 25.6 | 77.1 | 49 | 19.1 | 29
COc1ccc2nc(NS(=O)(=O)c3ccccc3)sc2c1 | 37.6 | 78.1 | 62.9 | 31.5 | 53.2

More lines, main results first:

inhibition [1] [%] | Compound | Activity [2] [%] | Activity [3] [%] | Activity [4] [%] | Activity [5] [%]
11.1 | Cc1ccc2nc(NS(=O)(=O)c3ccc([N+](=O)[O-])cc3)sc2c1 |  |  |  | 
16.4 | CCOc1ccc2nc(NS(=O)(=O)c3ccc(C)cc3)sc2c1 |  |  |  | 
27.2 | Cc1ccc2nc(NS(=O)(=O)c3ccc(Cl)cc3)sc2c1 | 34 | 36.1 | 12.2 | 21.4
